In ChEMBL document CHEMBL2311431, “Synthesis and biological evaluation of some 5-arylidene-2-(1,3-thiazol-2-ylimino)-1,3-thiazolidin-4-ones as dual anti-inflammatory/antimicrobial agents” (Bioorg Med Chem, 2013):

Tests used:
[1] = tested on: Mus musculus; assay: Acute toxicity in AKR mouse up to 0.5 mmol/kg, ip; assay type: organism-based; details: in vivo
[2] = tested on: Mus musculus; assay: Antiinflammatory activity in AKR mouse assessed as inhibition of carrageenan-induced paw edema at 0.01 mmol/kg, ip measured after 3.5 hrs of carrageenan-challenge; assay type: functional
Outline: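 AKR mice of both sexes (pregnant females excluded), 6-10 per group, fasted during the experiment. Edema induced by intradermal 0.05 mL of 2% carrageenin into the right hind paw. Compound given at 0.01 mmol/kg ip, suspended in water with Tween-80, at the same time as carrageenin.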

[3] = biological target: T1, Prostaglandin G/H synthase 1 (Ovis aries) (UniProt P05979); assay: Inhibition of ovine COX1 assessed as inhibition of PGF2a production by enzyme immunoassay; design: concentration or dose not given beside the values; details: concentration not given here
T1 sequence (whole entry): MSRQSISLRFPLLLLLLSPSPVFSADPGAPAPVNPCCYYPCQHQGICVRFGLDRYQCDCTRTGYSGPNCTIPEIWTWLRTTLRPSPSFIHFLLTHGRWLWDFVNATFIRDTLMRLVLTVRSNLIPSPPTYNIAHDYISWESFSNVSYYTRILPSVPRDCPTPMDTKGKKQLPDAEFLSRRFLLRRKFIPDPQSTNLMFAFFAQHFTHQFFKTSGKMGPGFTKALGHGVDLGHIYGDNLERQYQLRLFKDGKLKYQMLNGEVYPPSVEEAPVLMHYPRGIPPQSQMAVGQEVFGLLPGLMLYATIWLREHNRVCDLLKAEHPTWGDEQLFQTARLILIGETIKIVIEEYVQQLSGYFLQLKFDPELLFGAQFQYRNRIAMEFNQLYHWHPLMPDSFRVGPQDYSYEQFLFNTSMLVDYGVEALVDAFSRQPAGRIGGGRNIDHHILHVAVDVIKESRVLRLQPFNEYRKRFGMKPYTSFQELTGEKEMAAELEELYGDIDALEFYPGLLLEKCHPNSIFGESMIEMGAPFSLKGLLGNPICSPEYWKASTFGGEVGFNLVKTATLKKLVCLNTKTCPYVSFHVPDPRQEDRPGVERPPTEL
Outline: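 Ovine COX-1 from a commercial screening kit, tested with 0.1 µM arachidonic acid, which is below the saturating level. COX-derived PGH2 is reduced by SnCl2 to PGF2a, quantified by enzyme immunoassay with a broad prostaglandin antibody. At least triplicate.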

[4] = Inhibition of soybean lipoxygenase assessed as inhibition of sodium linolate conversion to 13-hydroperoxylinoleic acid after 4 mins by spectrophotometry; design: species or system Glycine max; details: read-out: IC50
[5] = tested on: Aspergillus niger; assay: Fungicidal activity against Aspergillus niger ATCC 6275 after 72 hrs by serial subcultivation method; assay type: functional; details: ATCC 6275, 72 h
[6] = tested on: Aspergillus niger; assay: Antifungal activity against Aspergillus niger ATCC 6275 after 72 hrs by serial dilution technique; assay type: functional; details: ATCC 6275, 72 h
Outline: (§1)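 Serial dilution in malt broth; compounds from 1 mg/ml stocks in 5% DMSO; 72 h at 28 °C. MIC is the lowest concentration with no visible growth under a binocular microscope. Run in duplicate, repeated three times.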

[7] = tested on: Aspergillus fumigatus; assay: Fungicidal activity against Aspergillus fumigatus after 72 hrs by serial subcultivation method; assay type: functional
[8] = tested on: Aspergillus flavus; assay: Fungicidal activity against Aspergillus flavus ATCC 9643 after 72 hrs by serial subcultivation method; assay type: functional; details: ATCC 9643, 72 h
[9] = tested on: Trichoderma viride; assay: Fungicidal activity against Trichoderma viride IAM 5061 after 72 hrs by serial subcultivation method; assay type: functional; details: IAM 5061, 72 h
[10] = tested on: Penicillium ochrochloron; assay: Fungicidal activity against Penicillium ochrochloron ATCC 9112 after 72 hrs by serial subcultivation method; assay type: functional; details: ATCC 9112, 72 h
[11] = tested on: Aspergillus flavus; assay: Antifungal activity against Aspergillus flavus ATCC 9643 after 72 hrs by serial dilution technique; assay type: functional; details: ATCC 9643, 72 h; outline: as §1
[12] = tested on: Talaromyces funiculosus; assay: Fungicidal activity against Penicillium funiculosum ATCC 36839 after 72 hrs by serial subcultivation method; assay type: functional; details: ATCC 36839, 72 h
[13] = tested on: Aspergillus fumigatus; assay: Antifungal activity against Aspergillus fumigatus after 72 hrs by serial dilution technique; assay type: functional; outline: as §1
[14] = tested on: Trichoderma viride; assay: Antifungal activity against Trichoderma viride IAM 5061 after 72 hrs by serial dilution technique; assay type: functional; details: IAM 5061, 72 h; outline: as §1
[15] = tested on: Penicillium ochrochloron; assay: Antifungal activity against Penicillium ochrochloron ATCC 9112 after 72 hrs by serial dilution technique; assay type: functional; details: ATCC 9112, 72 h; outline: as §1
[16] = tested on: Talaromyces funiculosus; assay: Antifungal activity against Penicillium funiculosum ATCC 36839 after 72 hrs by serial dilution technique; assay type: functional; details: ATCC 36839, 72 h; outline: as §1
[17] = tested on: Escherichia coli; assay: Bactericidal activity against Escherichia coli ATCC 35210 after 72 hrs by serial subcultivation method; assay type: functional; details: ATCC 35210, 72 h
[18] = tested on: Pseudomonas aeruginosa; assay: Bactericidal activity against Pseudomonas aeruginosa ATCC 27853 after 72 hrs by serial subcultivation method; assay type: functional; details: ATCC 27853, 72 h
[19] = tested on: Listeria monocytogenes; assay: Bactericidal activity against Listeria monocytogenes NCTC 7973 after 72 hrs by serial subcultivation method; assay type: functional; details: NCTC 7973, 72 h
[20] = tested on: Bacillus cereus; assay: Bactericidal activity against Bacillus cereus clinical isolate after 72 hrs by serial subcultivation method; assay type: functional
[21] = tested on: Micrococcus flavus; assay: Bactericidal activity against Micrococcus flavus ATCC 10240 after 72 hrs by serial subcultivation method; assay type: functional; details: ATCC 10240, 72 h
[22] = tested on: Staphylococcus aureus; assay: Bactericidal activity against Staphylococcus aureus ATCC 6538 after 72 hrs by serial subcultivation method; assay type: functional; details: ATCC 6538, 72 h
[23] = tested on: Escherichia coli; assay: Antibacterial activity against Escherichia coli ATCC 35210 after 24 hr by microdilution test; assay type: functional; details: ATCC 35210, 24 h
Outline: (§2)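 Broth microdilution in LB medium, about 1.0×10^4 cfu per well; compounds from 1 mg/ml stocks in 5% DMSO. Incubated 24 h. MIC is the lowest concentration with no visible growth under a binocular microscope. Run in duplicate, repeated three times.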

[24] = tested on: Listeria monocytogenes; assay: Antibacterial activity against Listeria monocytogenes NCTC 7973 after 24 hr by microdilution test; assay type: functional; details: NCTC 7973, 24 h; outline: as §2
[25] = tested on: Pseudomonas aeruginosa; assay: Antibacterial activity against Pseudomonas aeruginosa ATCC 27853 after 24 hr by microdilution test; assay type: functional; details: ATCC 27853, 24 h; outline: as §2
[26] = tested on: Micrococcus flavus; assay: Antibacterial activity against Micrococcus flavus ATCC 10240 after 24 hr by microdilution test; assay type: functional; details: ATCC 10240, 24 h; outline: as §2
[27] = tested on: Bacillus cereus; assay: Antibacterial activity against Bacillus cereus clinical isolate after 24 hr by microdilution test; assay type: functional; outline: as §2
[28] = tested on: Staphylococcus aureus; assay: Antibacterial activity against Staphylococcus aureus ATCC 6538 after 24 hr by microdilution test; assay type: functional; details: ATCC 6538, 24 h; outline: as §2

COc1ccccc1/C=C1\S/C(=N/c2nccs2)NC1=O
15.8 µM: MIC [6] | MIC [13] | MIC [14] | MIC [15] | MIC [16]
31.5 µM: MFC [5] | MFC [7] | MFC [8] | MFC [9] | MFC [10] | MFC [12] | MBC [20] | MBC [21] | MIC [23] | MIC [24] | MIC [25] | MIC [26] | MIC [27] | MIC [28]
Non-toxic: Activity [1]
63 µM: IC50 [4] | MBC [17] | MBC [18] | MBC [19] | MBC [22]
23.6 µM: MIC [11]
50%: inhibition in vivo at 10 µmol/kg [2]
86%: inhibition [3]

Cc1csc(/N=C2\NC(=O)/C(=C/c3ccc(Cl)cc3)S2)n1
30 µM: MBC [20] | MIC [24] | MIC [25] | MIC [26] | MIC [27]
15.2 µM: MFC [5] | MIC [6] | MFC [7] | MFC [8] | MFC [9] | MFC [10] | MIC [11] | MFC [12] | MIC [13]
42%: inhibition in vivo at 10 µmol/kg [2]
Non-toxic: Activity [1]
120 µM: MBC [18] | MIC [23] | MIC [28]
74%: inhibition [3]
240 µM: MBC [17] | MBC [22]
7.6 µM: MIC [14] | MIC [15] | MIC [16]
76 µM: IC50 [4]
60 µM: MBC [19] | MBC [21]
